In data set [1] the test system is HT-29. Nature of the data set: Inhibition of Wnt signaling in human HT29 cells assessed as inhibition of beta-catenin-mediated Tcf/Lef transcriptional activity after 24 hrs by dual luciferase reporter gene assay relative to control. Format: cell-based. The settings on record: HT-29, 24 h.
Data set [2] concerns A549. The data set can be described thus: Antiproliferative activity against human A549 cells after 72 hrs by MTT assay. Type of data set: functional. The settings on record: A549, 72 h. An outline of the steps: (§1)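 Cells grown in DMEM with 10% FBS, penicillin G, streptomycin and L-glutamine, seeded 7 x 10^3 per well, left 24 h, then exposed to scalar concentrations in complete medium for 72 h at 37 °C, 5% CO2. Viability read by MTT; IC50 taken as the concentration giving 50% inhibition of proliferation.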
(In general: Tetrazolium dyes change colour on reduction, which living cells bring about.)

Data set [3] deals with HT-29. The data set can be described thus: Antiproliferative activity against human HT-29 cells after 72 hrs by MTT assay. Format: functional. The settings on record: HT-29, 72 h. An outline of the steps:
as §1

The subject of data set [4] is LoVo. The data set can be described thus: Antiproliferative activity against human LoVo cells after 72 hrs by MTT assay. Format: functional. An outline of the steps:
as §1

The subject of data set [5] is HepG2. The data set can be described thus: Antiproliferative activity against human HepG2 cells after 72 hrs by MTT assay. Format: functional. The settings on record: HepG2, 72 h. An outline of the steps:
as §1

Data set [6] relates to HT-29. The data set can be described thus: Inhibition of Wnt/beta-catenin signaling in human HT29 cells assessed as […] in axin2 mRNA expression at 25 uM after 24 hrs by quantitative real-time PCR assay. Format: cell-based. An outline of the steps:
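Total RNA was extracted with TRIzol from HT-29 cells treated for 24 h. Transcripts were measured by real-time RT-PCR with GUS as the reference gene, and expression was expressed relative to untreated cells.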

In data set [7] the test system is HT-29. The data set can be described thus: Inhibition of Wnt signaling in human HT29 cells assessed as beta-catenin dephosphorylation at S33/37/T41 residues at 25 uM after 24 hrs by Western blot analysis. Format: cell-based. An outline of the steps: (§2)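 After 24 h exposure, HT-29 cells were washed in cold PBS, lysed on ice for 30 min and cleared at 15 000 g, 4 °C. 10 µg protein was run on 12% SDS-PAGE and transferred to PVDF. Blots were probed with specific primary antibodies, then peroxidase-labelled secondaries, and developed by ECL. β-actin re-probing served as the loading control.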
Background: Immunoblotting shows a protein as a band on a membrane.

Data set [8] has as its system HT-29. Nature of the data set: Inhibition of Wnt/beta-catenin signaling in human HT29 cells assessed as […] protein level at 25 uM after 24 hrs by Western blot analysis. Type of data set: cell-based. An outline of the steps: as §2
For data set [9], the system named is HT-29. The data set can be described thus: Inhibition of Wnt/beta-catenin signaling in human HT29 cells assessed as GSK3-beta dephosphorylation at Ser21/Ser9 residues at 25 uM after 24 hrs by Western blot analysis. Format: cell-based. An outline of the steps:
as §2

The test system of data set [10] is HT-29. The data set can be described thus: Inhibition of Wnt signaling in human HT29 cells assessed as increase in cytoplasmic beta-catenin at 25 uM after 24 hrs by fluorescence microscopy. Type of data set: cell-based. An outline of the steps:
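Cells were fixed in cold 4% formaldehyde for 15 min and stained with anti-β-catenin (mouse, 1:50), then an Alexa-conjugated secondary, with DAPI counterstain. Images were taken on a video-confocal microscope with a 60x objective.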

The subject of data set [11] is HT-29. The data set can be described thus: Inhibition of Wnt signaling in human HT29 cells assessed as inhibition of beta-catenin-mediated Tcf/Lef transcriptional activity at 25 uM after 24 hrs by dual luciferase reporter gene assay relative to control in presence of GSK-3beta inhibitor LiCl. Format: cell-based. An outline of the steps: (§3)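 HT-29 cells (1.4 x 10^4) were co-transfected with 1 µg BAT-LUX, which carries 7 TCF sites and the siamois promoter driving firefly luciferase, plus 1 µg Renilla vector. Cells were then treated at 37 °C for 24 h, with or without the GSK-3β inhibitor LiCl. Dual-Glo readout; values are the mean firefly/Renilla ratio.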
(In a reporter assay the amount or activity of a reporter protein is the signal.)

Data set [12] concerns HT-29. Nature of the data set: Inhibition of Wnt signaling in human HT29 cells assessed as inhibition of beta-catenin-mediated Tcf/Lef transcriptional activity at 25 uM after 24 hrs by dual luciferase reporter gene assay relative to control. Format: cell-based. An outline of the steps:
as §3

The nature of data set [13]: Antiproliferative activity against human fibroblasts after 72 hrs by MTT assay. Format: cell-based, Fibroblast.

Activity calls are given as the source filed them. The rule behind the calls is not given here. Bounds are passed on as bounds.

The term IC50 denotes the midpoint of a concentration-inhibition curve. Broadly, the GI50 is the concentration at which growth is held to half of that of the control. Higher therefore signals lower sensitivity of the cells.

As for `COc1cc(OC)n2cc(-c3ccc(N(Cc4ccccc4)Cc4ccccc4)cc3)nc2n1`, in data set [1], the IC50 worked out at 67 µM. Further, the concentration for 50% growth inhibition (GI50) is 7 µM in [2], > 100 µM in data set [3], 61.9 µM in data set [4] and > 100 µM in data set [5].

As to `Cc1ccn2cc(-c3ccc([N+](=O)[O-])cc3)nc2c1`, the concentration for half-maximal inhibition (IC50) in data set [1] turned out to be 23.1 µM. Besides, the values for the GI50 in data set [2] and in [3] were 62.4 µM and > 100 µM, respectively.

In the case of `Cc1ccc2nc(-c3ccc(N(Cc4ccccc4)Cc4ccccc4)cc3)cn2c1`, the concentration for half-maximal inhibition (IC50) in [1] was 19.5 µM. The concentration for 50% growth inhibition (GI50) in [2] worked out at 60 µM; in [3] it was 37.6 µM.

For the compound `Cc1ccc2nc(-c3ccc(NC(=O)c4ccccc4C(=O)O)cc3)cn2c1`, the inhibition result in [6], in data set [7], in [8], in data set [10], in data set [11] and in [12] was “Active” in each case. Further, in [9], the inhibition result is “inactive”. Further, the IC50 in data set [1] came out at 9.7 µM. Besides, the GI50 in data set [2] is > 100 µM; in [3], > 100 µM; in data set [4], 90.7 µM; in [5], > 100 µM.

For the compound `CC(C)COc1cc(N)nc(SCc2ccccc2)n1`, in [1], the IC50 is 72.2 µM. Also, the GI50 in [2] is 18.7 µM; in data set [3] it was 40 µM; in [4], 54.5 µM; in [5], 60.8 µM.

Regarding `O=C1[C@H](Cc2ccc(O)cc2)N2C(=O)CCN(C(=O)NCc3ccccc3)[C@H]2CN1Cc1cccc2ccccc12`, the inhibition entry in data set [6], in [11] and in data set [12] was “Active” throughout. Besides, the IC50 in data set [1] is 18.7 µM. Moreover, the GI50 in [2] stood at 6.1 µM; in data set [3] it was 17.2 µM; in data set [4] it was 15.6 µM; in [5] it was 12.7 µM.

For `CC(C)Cn1c(SCc2ccccc2)nc(N)cc1=O`, the IC50 in [1] turned out to be 30.7 µM. For the same compound, the 50% growth inhibitory concentration (GI50) is 83.3 µM in data set [2], > 100 µM in data set [3], 68 µM in [4] and 77 µM in data set [5].

Consider `CC(=O)Nc1cc(OCc2ccccc2)nc(SCc2ccccc2)n1`, for which, in data set [1], the IC50 was determined as 46.2 µM. In addition, the GI50 in [2] was 35.2 µM; in [3] it was 65.8 µM; in data set [4], 40 µM; in data set [5], 42.9 µM.

As to `Cc1cc(OCc2ccccc2)n2cc(-c3ccc([N+](=O)[O-])cc3)nc2n1`, the 50% inhibitory concentration (IC50) in [1] was 16.1 µM. Besides, the GI50 in data set [2] was 71 µM; in [3] it was > 100 µM; in [4], 74.9 µM; in [5], > 100 µM.

`Cc1ccc2nc(-c3ccc(N)cc3)cn2c1`: in [1], the IC50 stood at 52.6 µM. Besides, the GI50 in [2] was > 100 µM; in data set [3] it was 82.9 µM; in data set [4] it was 65.2 µM; in data set [5] it was > 100 µM.

`CNc1ccc(-c2cn3c(OC)cc(OC)nc3n2)cc1`: in [1], the IC50 worked out at 72.2 µM. Further, the GI50 in data set [2], in data set [3], in [4] and in data set [5] was > 100 µM each time.

As to `Cc1ccc2nc(-c3ccc([N+](=O)[O-])cc3)cn2c1`, the inhibition result in data set [6], in data set [10], in [11] and in data set [12] was “Active” throughout. In addition, the inhibition entry in [9] was “inactive”. Further, in [1], the IC50 came out at 6.2 µM. Moreover, the GI50 in data set [2], in [3], in data set [4] and in data set [5] was > 100 µM throughout.

For `Cc1ccn2cc(-c3ccc(NCc4ccccc4)cc3)nc2c1`, the IC50 in data set [1] was found to be 17.8 µM. This compound also gave a concentration for 50% growth inhibition (GI50) in data set [3] of 17.5 µM. Moreover, the GI50 at 72 h in [13] is > 100 µM.

Take `Nc1cc(=O)n(Cc2ccccc2)c(SCc2ccccc2)n1`: the IC50 in data set [1] worked out at 54.3 µM. For the same compound, the GI50 in [2] was > 100 µM; in data set [3], 100 µM; in [4] it was 84.9 µM; in data set [5] it was 97.8 µM.

Take `COc1cc(OC)n2cc(-c3ccc([N+](=O)[O-])cc3)nc2n1`: in data set [1], the IC50 was 57.8 µM. Also, the GI50 in data set [2] is 36.6 µM; in data set [3] it was > 100 µM; in [4], 70.6 µM; in data set [5] it was 35.9 µM.

For `Cc1ccn2cc(-c3ccc(NC(=O)c4ccccc4C(=O)O)cc3)nc2c1`, the IC50 in data set [1] was > 100 µM. The GI50 in [2] and in data set [3] was > 100 µM throughout.

Take `Nc1cc(OCc2ccccc2)nc(SCc2ccccc2)n1`: the half-inhibitory concentration (IC50) in data set [1] was > 100 µM. In addition, the GI50 stood at 46.2 µM in [2], 53.9 µM in data set [3], 53.7 µM in data set [4] and 49 µM in data set [5].

Turning to `COc1cc(OC)n2cc(-c3ccc(N)cc3)nc2n1`, the half-maximal inhibitory concentration (IC50) in [1] was 14.3 µM. The concentration for 50% growth inhibition (GI50) in data set [2], in data set [3], in [4] and in data set [5] was > 100 µM in each case.

Take `COc1cc(OC)n2cc(-c3ccc(NCc4ccccc4)cc3)nc2n1`: the IC50 in data set [1] worked out at 34.6 µM. Also, the GI50 in [2], in [3], in [4] and in [5] was > 100 µM throughout.

On to `CC(=O)Nc1cc(=O)n(CC(C)C)c(SCc2ccccc2)n1`, for which, in data set [1], the IC50 amounted to 43 µM. Moreover, the concentration for 50% growth inhibition (GI50) was determined as 46.4 µM in [2], 68.4 µM in data set [3], 58.5 µM in data set [4] and 67.6 µM in data set [5].

On to `CC(=O)Nc1cc(OCC(C)C)nc(SCc2ccccc2)n1`, for which the concentration for half-maximal inhibition (IC50) in [1] is > 100 µM. Further, the GI50 in data set [2] turned out to be 19.9 µM; in data set [3], 35.7 µM; in data set [4], 53.9 µM; in data set [5], 64.4 µM.

For the compound `Cc1ccn2cc(-c3ccc(N)cc3)nc2c1`, the half-maximal inhibitory concentration (IC50) in data set [1] was found to be 42.2 µM. Moreover, the concentration for 50% growth inhibition (GI50) in data set [2] was > 100 µM; in data set [3], 93.6 µM.

On to `CCCSc1nc(NC(C)=O)cc(OCc2ccccc2)n1`, for which the IC50 in data set [1] was found to be 81.8 µM. Besides, the 50% growth inhibitory concentration (GI50) in [2] is 75.7 µM; in data set [3], 59.9 µM; in data set [4], 54.9 µM; in data set [5], 75.1 µM.

As to `CCCSc1nc(N)cc(OCc2ccccc2)n1`, the half-maximal inhibitory concentration (IC50) in [1] was found to be 22.3 µM. The GI50 in data set [2] came out at 51 µM; in data set [3], 88.2 µM; in [4], 54.2 µM; in data set [5] it was 87.1 µM.

These data come from ChEMBL document CHEMBL3286382, “Synthesis and biological evaluation of imidazo[1,2-a]pyrimidines and imidazo[1,2-a]pyridines as new inhibitors of the Wnt/β-catenin signaling” (Eur J Med Chem, 2014).
